Results: the RNAGym collection of RNA variant scans (doi:10.1038/s41586-018-0170-7)

B1: tRNA (parent)
chain: GUUCCGUUGGCGUAAUGGUAACGCGUCUCCCUCCUAAGGAGAAGACUGCGGGUUCGAGUCCCGUACGGAACG

Variants of: B1
Assay: yeast fitness, log relative to wild type (ln ratio); higher = fitter; tRNA-Arg(CCU), competitive growth, 37 C, 1 M NaCl
How it was run: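 Two independent transformations put a combinatorial tRNA-Arg(CCU) variant library on a HIS3 centromeric plasmid into BY4742 lacking the chromosomal gene. Pools were grown in SC-HIS at 30 °C for 4 generations, then in SC-HIS 1M NaCl at 37 °C for ~6.5 generations (~26.5 h), with three outputs taken per input. Fitness compares a genotype's generations with the wild type's as a natural log ratio. Those generations are OD-scaled log2 output/input frequencies, inverse-variance weighted across replicates, from 125 bp paired-end Illumina counts.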

In order of falling “yeast fitness (ln)” value:
1. G6U C46U C66A A70G  -0.00887
2. G1A U2C A70G  -0.0111
3. U2C C46U A69G A70G C71U  -0.0139
4. U2C G6A A43C C46U C66A A70U  -0.0148
5. U2C G6U C66A A70G C71U  -0.0156
6. A69G C71U  -0.0165
7. U2G G6U C66A A70U C71U  -0.0189
8. U2C G6A C46U C66U A70U  -0.0206
9. U2C C66U A70G C71U  -0.0234
10. C27U C46U A69G  -0.0243
11. U2C G6U C27U C66A A70G C71U  -0.0263
12. G1A U2C G6U C46U A70U C71U  -0.033
13. G1A U2G A43C A70U C71U  -0.0335
14. G1A A69G A70G C71U  -0.0385
15. U2C C46U C66A C71U  -0.0793
16. G6A A69G A70U  -0.082
17. G6A C27U C66A A69G A70U C71U  -0.0879
18. U2C C66A A69G A70U  -0.0958
19. G1A C66A A70G  -0.0993
20. U2C C27U C66A A70G  -0.105
21. U2C G6A C27U A43C A70U  -0.108
22. G1A A43C A69G A70G  -0.11
23. G1A U2G A43C C46U C66A A70U  -0.125
24. U2C G6U A43C C46U C71U  -0.125
25. U2C C27U A43C C46U C66A C71U  -0.132
26. U2G C27U C66A C71U  -0.148
27. U2G A43C C46U A70G C71U  -0.149
28. G1A G6U C46U C66U A70U  -0.153
29. U2G G6U C66A A69G A70G C71U  -0.158
30. U2G C27U A43C C46U C66A A70G  -0.16
31. U2G G6U C46U C66A A69G A70G C71U  -0.164
32. U2G G6A C27U C46U A69G A70G  -0.174
33. G1A U2C A43C C46U A69G C71U  -0.175
34. G1A U2C G6U C27U A43C C46U A69G A70U  -0.183
35. G1A U2G A43C C66U A70U  -0.185
36. U2G G6A C27U A43C C46U C66A A69G A70U  -0.187
37. U2G G6A C46U C66U A69G A70G C71U  -0.188
38. G1A U2G G6A A43C C46U C66A A70U  -0.191
39. G1A C46U C66U A70U  -0.201
40. G1A U2G C27U C46U A69G A70U  -0.207
41. U2G C27U A43C C46U C66A A69G A70G  -0.21
42. G1A U2G G6A A43C C66A A70U  -0.216
43. G1A G6U C46U A69G A70G C71U  -0.216
44. C27U A43C C46U C66U  -0.217
45. G1A G6A A43C A70U C71U  -0.218
46. U2C G6U C27U C46U C66U A69G A70U  -0.218
47. G6A C27U C46U C66A A70G  -0.218
48. G1A U2G G6U A70U C71U  -0.22
49. G1A U2C C27U C66A A70G C71U  -0.221
50. G1A G6A C27U C46U C66A A70U C71U  -0.228
51. G1A U2G A43C C46U C66A A69G A70U C71U  -0.233
52. G1A U2C C27U A43C C46U C66A C71U  -0.24
53. G6A C27U C46U C66A A70G C71U  -0.252
54. G1A U2G G6A C27U A43C A70U  -0.26
55. G1A U2C G6A C27U C66U A70U C71U  -0.261
56. U2C G6U A43C C46U C66U A69G A70G  -0.262
57. U2G G6U A43C C46U C66U A69G A70G  -0.267
58. U2C G6A C27U A43C C46U C66A A70U C71U  -0.268
59. G6U C27U A43C C46U A69G  -0.268
60. G1A G6A A43C C46U C66U A69G A70G C71U  -0.274
61. G1A U2G C27U A43C A69G A70U  -0.281
62. G1A A43C C66U C71U  -0.289
63. G1A G6U C27U C46U C66U C71U  -0.297
64. U2C G6U C27U A43C C46U C66U A69G A70U  -0.3
65. U2C G6A C27U A69G A70U C71U  -0.309
66. U2G G6A C66A A69G A70U C71U  -0.31
67. U2C C66U A69G C71U  -0.311
68. G1A U2G C27U A43C C46U C66U A70G C71U  -0.318
69. G6U C27U A43C C46U C66U A70U  -0.322
70. G1A U2G C27U A43C C46U C66U A70U C71U  -0.329
71. C27U A43C C46U C66U A69G C71U  -0.361
72. U2C G6A C27U A43C A69G A70U C71U  -0.384
73. G1A G6U A43C C46U C66U A69G A70G  -0.389
74. U2G G6U A43C C66U A70G C71U  -0.397
75. A43C C66A A69G A70U C71U  -0.398
76. G1A G6A A43C C66U A69G A70U C71U  -0.402
77. G1A G6U C27U A43C C66U A70G C71U  -0.415
78. G1A U2G G6U C27U A43C A69G A70U  -0.454
79. G1A G6U C27U C66U A69G A70G  -0.47
80. G1A G6A C27U A43C C66U A69G A70G C71U  -0.487
81. G1A U2G G6U C27U A43C A69G A70U C71U  -0.494
82. G6A C27U A43C C66A A69G A70U C71U  -0.54
83. G1A U2C G6A C27U A43C C46U C66U A69G A70U C71U  -0.555
84. U2C G6U C27U C66U A70G C71U  -0.57
